# Results from ChEMBL document CHEMBL4334464, “From Phenylthiazoles to Phenylpyrazoles: Broadening the Antibacterial Spectrum toward Carbapenem-Resistant Bacteria” (J Med Chem, 2019).
# The source made the active and inactive calls. No cut-off for these calls is given here.
# Columns and labels:
# [1] = system: Salmonella enterica; test: Ratio of MBC to MIC for Salmonella enterica NR-170 clinical isolates; assay type: functional
# [2] = system: Staphylococcus epidermidis; test: Ratio of MBC to MIC for Staphylococcus epidermidis NRS101 clinical isolates; assay type: functional
# [3] = system: Streptococcus pneumoniae; test: Ratio of MBC to MIC for […] Streptococcus pneumoniae ATCC 700677 clinical isolates; assay type: functional
# [4] = system: Streptococcus pneumoniae; test: Ratio of MBC to MIC for cephalosporin-resistant Streptococcus pneumoniae ATCC 51916 clinical isolates; assay type: functional
# [5] = biological target: T1, Ditrans,polycis-undecaprenyl-diphosphate synthase ((2E,6E)-farnesyl-diphosphate specific) (Escherichia coli (strain K12)) (UniProt P60472); test: Inhibition of Escherichia coli UPPS using FPP/IPP as substrate preincubated for 30 mins followed by substrates addition and measured after 30 mins by malachite green reagent based assay
# T1 sequence (whole entry): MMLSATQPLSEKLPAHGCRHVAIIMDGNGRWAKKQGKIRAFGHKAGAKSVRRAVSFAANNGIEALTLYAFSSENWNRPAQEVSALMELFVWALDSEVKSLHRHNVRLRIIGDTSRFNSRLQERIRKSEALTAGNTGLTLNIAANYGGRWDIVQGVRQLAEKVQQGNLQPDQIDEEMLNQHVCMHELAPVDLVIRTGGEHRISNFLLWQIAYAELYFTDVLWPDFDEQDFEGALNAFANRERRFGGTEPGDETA
# [6] = system: Escherichia coli; test: Antibacterial activity against Escherichia coli ATCC 25922 clinical isolates after 18 to 20 hrs in aerobic condition by CLSI-based broth microdilution assay; assay type: functional
# [7] = system: Salmonella typhimurium; test: Antibacterial activity against Salmonella typhimurium ATCC 700720 after 18 to 20 hrs in aerobic condition by CLSI-based broth microdilution assay; assay type: functional, Salmonella enterica subsp. enterica serovar Typhimurium; details: Salmonella enterica
# [8] = system: Enterococcus faecalis; test: Antibacterial activity against vancomycin-resistant Enterococcus faecalis ATCC 51299 clinical isolates after 18 to 20 hrs in aerobic condition by CLSI-based broth microdilution assay; assay type: functional
# [9] = system: Enterococcus faecalis; test: Ratio of MBC to MIC for vancomycin-resistant Enterococcus faecalis ATCC 51299 clinical isolates; assay type: functional
# [10] = system: Escherichia coli; test: Ratio of MBC to MIC for Escherichia coli ATCC 1411 clinical isolates; assay type: functional
# [11] = system: Pseudomonas aeruginosa; test: microbe, parasite or virus in culture; details: ATCC 9027
# [12] = Stability in human liver microsomes assessed as compound remaining incubated for 30 mins in absence of NADPH by LC/MS/MS analysis; assay type: ADME, Microsome; details: read-out: Stability
# In short: (§1)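 Two independent runs (1st and 2nd) were done at each time point, and the mean percent remaining is reported. Incubations were run both with and without NADPH. Half-life and intrinsic clearance (Clint) were derived from the time-course data.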
# [13] = Antibacterial activity against Enterobacter cloacae subsp. cloacae ATCC BAA-1143 clinical isolates after 18 to 20 hrs in aerobic condition by CLSI-based broth microdilution assay; assay type: functional
# [14] = system: Staphylococcus aureus; test: Antibiofilm activity against methicillin-resistant Staphylococcus aureus NRS384-USA300 clinical isolates assessed as inhibition of biofilm formation at 0.5 times MIC incubated for 24 hrs by crystal violet staining based spectrophotometric method relative to control; assay type: functional
# [15] = system: Escherichia coli; test: Antibacterial activity against Escherichia coli BW25113 clinical isolates after 18 to 20 hrs in aerobic condition by CLSI-based broth microdilution assay; assay type: functional
# [16] = system: Acinetobacter baumannii; test: Antibacterial activity against Acinetobacter baumannii ATCC 19606 clinical isolates after 18 to 20 hrs in aerobic condition by CLSI-based broth microdilution assay; assay type: functional; details: ATCC 19606 = CIP 70.34 = JCM 6841
# [17] = system: Listeria monocytogenes; test: Antibacterial activity against Listeria monocytogenes ATCC 19111 after 18 to 20 hrs in aerobic condition by CLSI-based broth microdilution assay; assay type: functional
# [18] = Stability in human liver microsomes assessed as compound remaining incubated for 15 mins in absence of NADPH by LC/MS/MS analysis; assay type: ADME, Microsome; details: read-out: Stability
# [19] = system: Escherichia coli; test: Inhibition of 6His tagged Escherichia coli UPPP expressed in Escherichia coli C41(DE3) cells preincubated for 15 mins followed by FPP substrate addition and measured after 20 mins by malachite green reagent based assay
# [20] = Stability in human liver microsomes assessed as compound remaining incubated for 30 mins in presence of NADPH by LC/MS/MS analysis; assay type: ADME, Microsome; details: read-out: Stability; in short: as §1
# [21] = system: Escherichia coli; test: Ratio of MBC to MIC for Escherichia coli ATCC 35150 clinical isolates; assay type: functional
# [22] = system: Acinetobacter baumannii; test: Antibacterial activity against carbapenem-resistant Acinetobacter baumannii ATCC BAA 1605 clinical isolates after 18 to 20 hrs in aerobic condition by CLSI-based broth microdilution assay; assay type: functional
# [23] = Stability in human liver microsomes assessed as compound remaining measured immediately in presence of NADPH by LC/MS/MS analysis; assay type: ADME, Microsome; details: read-out: Stability; in short: as §1
# [24] = Stability in human liver microsomes assessed as compound remaining incubated for 45 mins in presence of NADPH by LC/MS/MS analysis; assay type: ADME, Microsome; details: read-out: Stability; in short: as §1
# [25] = Efflux ratio of apparent permeability across basolateral to apical side over apical to basolateral side in human Caco2 cells after 2 hrs by LC/MS/MS analysis; assay type: ADME, cell-based; details: Caco-2
# [26] = system: Streptococcus pneumoniae; test: Antibacterial activity against cephalosporin-resistant Streptococcus pneumoniae ATCC 51916 clinical isolates after 18 to 20 hrs by CLSI-based broth microdilution assay; assay type: functional
# [27] = system: Staphylococcus aureus; test: Antibacterial activity against methicillin-resistant Staphylococcus aureus NRS384-USA300 clinical isolates after 18 to 20 hrs in aerobic condition by CLSI protocol based broth microdilution assay; assay type: functional
# [28] = system: Staphylococcus aureus; test: Antibacterial activity against Methicillin-resistant Staphylococcus aureus USA700-NRS386 clinical isolates after 18 to 20 hrs in aerobic condition by CLSI protocol based broth microdilution assay; assay type: functional
# [29] = system: Staphylococcus aureus; test: Antibacterial activity against Methicillin-resistant Staphylococcus aureus NRS385-USA500 clinical isolates after 18 to 20 hrs in aerobic condition by CLSI protocol based broth microdilution assay; assay type: functional
# [30] = system: Staphylococcus epidermidis; test: Antibacterial activity against Staphylococcus epidermidis NRS101 after 18 to 20 hrs in aerobic condition by CLSI-based broth microdilution assay; assay type: functional
# [31] = system: Escherichia coli; test: Ratio of MBC to MIC for Escherichia coli ATCC 25922 clinical isolates; assay type: functional
# [32] = Apparent permeability across basolateral to apical side in human Caco2 cells after 2 hrs by LC/MS/MS analysis; assay type: ADME, cell-based; details: Caco-2
# [33] = system: Listeria monocytogenes; test: Ratio of MBC to MIC for Listeria monocytogenes ATCC 19111 clinical isolates; assay type: functional
# [34] = system: Salmonella enterica; test: Antibacterial activity against Salmonella enterica NR-170 clinical isolates after 18 to 20 hrs in aerobic condition by CLSI-based broth microdilution assay; assay type: functional
# [35] = system: Staphylococcus aureus; test: Antibacterial activity against Methicillin-sensitive Staphylococcus aureus ATCC 6538 clinical isolates after 18 to 20 hrs in aerobic condition by CLSI protocol based broth microdilution assay; assay type: functional
# [36] = system: Escherichia coli; test: Antibacterial activity against Escherichia coli ATCC 35150 clinical isolates after 18 to 20 hrs in aerobic condition by CLSI-based broth microdilution assay; assay type: functional
# [37] = system: Klebsiella pneumoniae; test: Ratio of MBC to MIC for Klebsiella pneumoniae BAA-1144 clinical isolates; assay type: functional
# [38] = system: Acinetobacter baumannii; test: Ratio of MBC to MIC for Acinetobacter baumannii NR 17786 clinical isolates; assay type: functional
Compound,Ratio [1],Ratio [2],Ratio [3],Ratio [4],inhibition [5],MIC [6],MIC [7],MIC [8],Ratio [9],Ratio [10],MIC [11],MIC [13],MIC [15],MIC [16],MIC [17],inhibition [19],Ratio [21],MIC [22],MIC [26],MIC [27],further results
C/C(=N\NC(=N)N)c1cnn(-c2ccc(C#CC3CCCC3)cc2)c1C,>=1,<3,<3,<3,inactive,4 µg/mL,8 µg/mL,0.5 µg/mL,<3,>=1,16 µg/mL,8 µg/mL,8 µg/mL,4 µg/mL,0.5 µg/mL,inactive,>=1,8 µg/mL,1 µg/mL,1 µg/mL,remaining at 0.5 h [12]: 99%; inhibition (INH) [14]: 31%; remaining at 0.25 h [18]: 99%; remaining at 0.5 h [20]: 92%; remaining at 0 min [23]: 100%; remaining at 0.75 h [24]: 81%; efflux ratio at 2 h [25]: 1; MIC [28]: 1 µg/mL; MIC [29]: 0.5 µg/mL; MIC [30]: 1 µg/mL; Ratio [31]: >=1; Papp B→A at 2 h [32]: 0.01 ×10⁻⁶ cm/s; Ratio [33]: <3; MIC [34]: 8 µg/mL; MIC [35]: 0.5 µg/mL; MIC [36]: 4 µg/mL; Ratio [37]: >=1; Ratio [38]: >=1
C/C(=N\NC1=NCCN1)c1cnn(-c2ccc(C#CC3CCCC3)cc2)c1C,>=1,<3,<3,<3,inactive,32 µg/mL,64 µg/mL,8 µg/mL,<3,>=1,32 µg/mL,32 µg/mL,64 µg/mL,16 µg/mL,4 µg/mL,inactive,>=1,16 µg/mL,8 µg/mL,4 µg/mL,remaining at 0.5 h [12]: 97%; remaining at 0.25 h [18]: 98%; remaining at 0.5 h [20]: 92%; remaining at 0 min [23]: 100%; remaining at 0.75 h [24]: 79%; efflux ratio at 2 h [25]: 1.5; MIC [28]: 4 µg/mL; MIC [29]: 4 µg/mL; MIC [30]: 2 µg/mL; Ratio [31]: >=1; Papp B→A at 2 h [32]: 0.15 ×10⁻⁶ cm/s; Ratio [33]: <3; MIC [34]: 32 µg/mL; MIC [35]: 1 µg/mL; MIC [36]: 16 µg/mL; Ratio [37]: >=1; Ratio [38]: >=1
C/C(=N\NC(=N)N)c1cnn(-c2ccc(C#CC3CCCCC3)cc2)c1C,>=1,<3,<3,<3,inactive,4 µg/mL,8 µg/mL,2 µg/mL,<3,>=1,16 µg/mL,8 µg/mL,4 µg/mL,4 µg/mL,2 µg/mL,inactive,>=1,4 µg/mL,2 µg/mL,2 µg/mL,inhibition (INH) [14]: 22%; MIC [28]: 2 µg/mL; MIC [29]: 2 µg/mL; MIC [30]: 2 µg/mL; Ratio [31]: >=1; Ratio [33]: <3; MIC [34]: 8 µg/mL; MIC [35]: 2 µg/mL; MIC [36]: 4 µg/mL; Ratio [37]: >=1; Ratio [38]: >=1
